From ChEMBL document CHEMBL1154186, “Synthesis, kinase inhibitory potencies, and in vitro antiproliferative evaluation of new Pim kinase inhibitors” (J Med Chem, 2009)
pIC50: −log10 of the molar value.

Experiments:
[1] = molecular target: Serine/threonine-protein kinase PAK 6 (Homo sapiens) (UniProt Q9NQU5); experiment: Inhibition of PAK6 assessed as residual enzyme activity at 10 uM relative to untreated control
Outline: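 Kinases of human origin, except CK1δ, which is rat. Run in 50 mM Tris/HCl pH 7.5, 0.1 mM EGTA, 0.1% 2-mercaptoethanol and 10 mM Mg acetate, with [γ-33P]ATP at 20 µM, 30 min at 21 °C. Acid-stopped and captured on P81 filters. Compound tested at 10 µM; residual % of uninhibited control, duplicate determinations.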

[2] = molecular target: Serine/threonine-protein kinase pim-3 (Homo sapiens) (UniProt Q86V86); experiment: Inhibition of Pim-3 assessed as residual enzyme activity at 10 uM relative to untreated control
[3] = molecular target: T1, Aurora kinase C (Homo sapiens) (UniProt Q9UQB9); experiment: Inhibition of AURORA C assessed as residual enzyme activity at 10 uM relative to untreated control
T1 sequence (whole entry): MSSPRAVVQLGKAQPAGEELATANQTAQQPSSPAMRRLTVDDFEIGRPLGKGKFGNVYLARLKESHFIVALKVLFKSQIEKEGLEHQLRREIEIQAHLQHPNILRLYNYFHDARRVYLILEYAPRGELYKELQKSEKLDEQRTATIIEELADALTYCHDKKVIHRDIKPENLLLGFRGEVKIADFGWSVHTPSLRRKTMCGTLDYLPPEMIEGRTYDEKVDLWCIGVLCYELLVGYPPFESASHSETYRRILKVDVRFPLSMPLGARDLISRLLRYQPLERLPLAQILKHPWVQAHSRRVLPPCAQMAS
Outline: (§1)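 Radiometric filter-binding assay at 21 °C for 30 min. Mix: 50 mM Tris/HCl pH 7.5, 0.1 mM EGTA, 0.1% 2-mercaptoethanol, 10 mM Mg acetate and [γ-33P]ATP (800 cpm/pmol) at 5 µM. Stopped with orthophosphoric acid and spotted on P81. Compound at 10 µM; activity given as % remaining versus no-inhibitor control, duplicates. Kinases human full-length unless noted.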

[4] = molecular target: Mitogen-activated protein kinase 3 (Homo sapiens) (UniProt P27361); experiment: Inhibition of ERK1 assessed as residual enzyme activity at 10 uM relative to untreated control; outline: as §1
Chain of Mitogen-activated protein kinase 3 (Homo sapiens) (P27361 whole entry): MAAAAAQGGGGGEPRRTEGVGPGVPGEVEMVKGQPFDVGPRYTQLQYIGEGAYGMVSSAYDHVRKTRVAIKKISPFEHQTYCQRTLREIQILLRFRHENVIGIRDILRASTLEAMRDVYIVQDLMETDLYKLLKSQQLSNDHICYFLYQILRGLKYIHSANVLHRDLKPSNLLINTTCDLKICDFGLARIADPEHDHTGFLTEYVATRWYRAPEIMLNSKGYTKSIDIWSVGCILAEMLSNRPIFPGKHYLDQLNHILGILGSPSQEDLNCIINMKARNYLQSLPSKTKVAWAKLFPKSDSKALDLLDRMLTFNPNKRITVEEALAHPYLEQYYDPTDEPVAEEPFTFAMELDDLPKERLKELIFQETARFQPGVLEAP

[5] = molecular target: MAP kinase-interacting serine/threonine-protein kinase 1 (Homo sapiens) (UniProt Q9BUB5); experiment: Inhibition of MNK1 assessed as residual enzyme activity at 10 uM relative to untreated control
Chain of MAP kinase-interacting serine/threonine-protein kinase 1 (Homo sapiens) (Q9BUB5 whole entry, looked up): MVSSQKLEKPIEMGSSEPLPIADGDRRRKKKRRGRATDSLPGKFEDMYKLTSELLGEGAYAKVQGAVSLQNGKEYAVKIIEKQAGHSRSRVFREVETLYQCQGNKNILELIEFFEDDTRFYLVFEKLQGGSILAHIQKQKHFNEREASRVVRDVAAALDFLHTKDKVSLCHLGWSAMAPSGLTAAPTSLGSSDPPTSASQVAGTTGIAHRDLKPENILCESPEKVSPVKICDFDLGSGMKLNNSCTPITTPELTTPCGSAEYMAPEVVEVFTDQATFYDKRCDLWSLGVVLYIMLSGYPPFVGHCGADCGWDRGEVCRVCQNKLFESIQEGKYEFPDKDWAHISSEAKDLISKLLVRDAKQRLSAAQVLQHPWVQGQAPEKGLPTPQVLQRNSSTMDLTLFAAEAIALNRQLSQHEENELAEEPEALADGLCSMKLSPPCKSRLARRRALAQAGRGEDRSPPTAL
Outline: (§2)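 Assayed with [γ-33P]ATP at 50 µM and 10 mM Mg acetate in 50 mM Tris/HCl pH 7.5, 0.1 mM EGTA, 0.1% 2-mercaptoethanol, 30 min, 21 °C. Phosphoric acid stop, P81 filter capture. ERK2 and Lck are mouse; AMPK is rat. 10 µM compound; % activity remaining relative to control without inhibitor, duplicates.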

[6] = molecular target: Maternal embryonic leucine zipper kinase (Homo sapiens) (UniProt Q14680); experiment: Inhibition of MELK assessed as residual enzyme activity at 10 uM relative to untreated control; outline: as §2
Chain of Maternal embryonic leucine zipper kinase (Homo sapiens) (Q14680 whole entry, looked up): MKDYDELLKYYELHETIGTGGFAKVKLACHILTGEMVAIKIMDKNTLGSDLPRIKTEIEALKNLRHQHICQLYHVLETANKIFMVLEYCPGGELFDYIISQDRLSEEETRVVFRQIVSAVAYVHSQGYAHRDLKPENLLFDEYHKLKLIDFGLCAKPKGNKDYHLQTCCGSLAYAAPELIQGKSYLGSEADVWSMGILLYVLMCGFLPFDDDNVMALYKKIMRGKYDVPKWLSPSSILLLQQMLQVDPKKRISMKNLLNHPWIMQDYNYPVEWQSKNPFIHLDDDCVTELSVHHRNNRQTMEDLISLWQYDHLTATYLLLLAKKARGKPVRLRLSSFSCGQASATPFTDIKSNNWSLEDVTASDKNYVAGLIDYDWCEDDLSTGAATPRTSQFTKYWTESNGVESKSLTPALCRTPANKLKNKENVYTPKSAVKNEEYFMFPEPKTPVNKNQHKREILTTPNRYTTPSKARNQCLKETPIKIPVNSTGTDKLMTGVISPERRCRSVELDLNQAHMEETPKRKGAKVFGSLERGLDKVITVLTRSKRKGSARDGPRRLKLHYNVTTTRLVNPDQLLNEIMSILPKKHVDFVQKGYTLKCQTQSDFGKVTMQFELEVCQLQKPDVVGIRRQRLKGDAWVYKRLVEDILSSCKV

PA-1 = experiment: Antiproliferative activity against human PA1 cells after 48 hrs by resazurin dye reduction assay; assay type: functional, cell-based; details: PA-1, 48 h
Outline: (§3)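 Cells (human fibroblast primary culture, or PC3, DU145 or PA1 cancer lines) were kept as monolayers in Glutamax MEM with Earle's salts, 10% FCS, pyruvate, nonessential amino acids and gentamicin, at 37 °C in 5% CO2. 5×10^3 cells/well adhered for 16 h, then had 48 h continuous drug exposure (20 mM DMSO stock). Resazurin 25 µg/mL for 1 h; fluorescence ex 530/em 590 nm. IC50 from blank-corrected concentration–survival curves versus control wells.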

DU-145 = experiment: Antiproliferative activity against human DU145 cells after 48 hrs by resazurin dye reduction assay; assay type: functional, cell-based; details: DU-145, 48 h; outline: as §3
[7] = Antiproliferative activity against human fibroblasts after 48 hrs by resazurin dye reduction assay; assay type: cell-based; details: Fibroblast; outline: as §3
PC-3 = experiment: Antiproliferative activity against human PC3 cells after 48 hrs by resazurin dye reduction assay; assay type: functional, cell-based; details: PC-3, 48 h; outline: as §3

Chain of Serine/threonine-protein kinase PAK 6 (Homo sapiens) (Q9NQU5 whole entry, looked up): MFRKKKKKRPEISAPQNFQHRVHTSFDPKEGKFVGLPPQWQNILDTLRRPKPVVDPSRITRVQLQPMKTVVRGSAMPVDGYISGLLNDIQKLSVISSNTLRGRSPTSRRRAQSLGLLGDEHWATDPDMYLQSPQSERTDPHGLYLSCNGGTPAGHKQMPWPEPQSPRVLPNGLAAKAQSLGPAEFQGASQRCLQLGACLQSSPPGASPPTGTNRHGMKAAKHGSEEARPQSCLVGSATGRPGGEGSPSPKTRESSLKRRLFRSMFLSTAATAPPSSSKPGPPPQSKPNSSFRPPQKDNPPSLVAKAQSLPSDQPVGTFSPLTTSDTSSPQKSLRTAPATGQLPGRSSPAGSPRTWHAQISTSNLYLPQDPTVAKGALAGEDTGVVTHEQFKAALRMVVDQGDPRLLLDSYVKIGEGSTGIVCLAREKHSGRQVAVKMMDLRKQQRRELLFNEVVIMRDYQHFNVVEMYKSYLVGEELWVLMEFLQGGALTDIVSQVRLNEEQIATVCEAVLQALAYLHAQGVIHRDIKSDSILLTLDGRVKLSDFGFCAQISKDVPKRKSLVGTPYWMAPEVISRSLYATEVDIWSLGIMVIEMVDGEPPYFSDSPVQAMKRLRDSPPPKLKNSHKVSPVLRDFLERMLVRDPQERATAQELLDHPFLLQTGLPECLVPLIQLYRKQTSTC

c1ccc2c(c1)[nH]c1c2ccc2cc[nH]c21
Activity [1]: 92%
Activity [2]: 38%
Activity [3]: 85%
Activity [4]: 108%
Activity [5]: 69%
Activity [6]: 93%

O=Cc1c[nH]c2c1ccc1c3ccccc3[nH]c12
Activity [1]: 94%
Activity [3]: 79%
pIC50 (PA-1): 5.35
Activity [4]: 87%
pIC50 (DU-145): 4.59
Activity [5]: 27%
Activity [6]: 61%
pIC50 [7]: 4.68
pIC50 (PC-3): 5.02

O=Cc1c[nH]c2ccc3c4ccccc4[nH]c3c12
Activity [1]: 99%
Activity [2]: 102%
Activity [3]: 104%
Activity [4]: 95%
Activity [5]: 106%
Activity [6]: 89%

c1ccc2c(c1)[nH]c1c3cc[nH]c3ccc21
Activity [1]: 91%
Activity [2]: 29%
Activity [3]: 99%
Activity [4]: 97%
Activity [5]: 101%
Activity [6]: 82%
